Experimental data as given in ChEMBL document CHEMBL1129609, “Synthesis and antiviral activity evaluation of some new aminoadamantane derivatives. 2” (1996).
Values after ≈ are worked out from the molar mass of the structure shown.

Tests used:
[1] = tested on: Human alphaherpesvirus 2; assay: Antiviral activity against HSV-2 virus infected HEF cell lines.; assay type: functional
Summary of the method: (§1)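 Human embryonic fibroblasts, from embryonic lung or embryonic skin-muscle, infected with the virus. Endpoint is the minimum inhibitory concentration that reduces virus-induced cytopathicity by 50%. Values are averages of at least two separate experiments.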

[2] = tested on: Human betaherpesvirus 5; assay: Antiviral activity against HCMV virus infected HEL cell lines.; assay type: functional
Summary of the method: (§2)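 Vero (African green monkey kidney), HeLa (human epithelial) or HEL (human embryonic lung) cell monolayers infected with the virus. Readout is the minimum inhibitory concentration that reduces virus-induced cytopathicity by 50%. Values are averages of at least two separate experiments.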

[3] = Antiviral activity against influenza A,H2N2 virus infected MDCK cell lines.; assay type: functional
[4] = tested on: HEF; assay: Effects on cell morphology of HEF cell lines.; assay type: functional; conditions: Homo sapiens
Summary of the method: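 Human embryonic skin-muscle fibroblasts were examined under the microscope for changes in normal cell morphology. The value is the minimum concentration causing a microscopically detectable alteration, averaged from at least two separate experiments.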

[5] = tested on: MDCK; assay: Antiviral activity tested against influenza A,H1N1 virus infected MDCK cell lines.; assay type: functional; conditions: Canis lupus familiaris
[6] = tested on: HeLa; assay: Effects on cell morphology of HeLa cell lines.; assay type: functional; conditions: Homo sapiens
Summary of the method: (§3)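 HeLa (human epithelial) or Vero (African green monkey kidney) cells were examined under the microscope for changes in normal morphology. The value is the minimum concentration causing a detectable alteration, averaged from at least two separate experiments.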

[7] = tested on: Human respirovirus 3; assay: Antiviral activity against parainfluenza 3 virus infected Vero cell lines.; assay type: functional; summary of the method: as §2
[8] = tested on: Human alphaherpesvirus 1; assay: Antiviral activity against TK-HSV-1 virus infected HEF cell lines.; assay type: functional; summary of the method: as §1
[9] = tested on: MDCK; assay: Antiviral activity of compound was tested against morphology virus infec+ted MDCK cell lines.; assay type: functional; conditions: Canis lupus familiaris
[10] = tested on: Coxsackievirus B4; assay: Antiviral activity against Coxsackie B4 virus infected HeLa cell lines.; assay type: functional; conditions: Enterovirus B; summary of the method: as §2
[11] = tested on: Enterovirus C; assay: Antiviral activity against polio 1 virus infected HeLa cell lines.; assay type: functional; summary of the method: as §2
[12] = tested on: Coxsackievirus B4; assay: Antiviral activity against Coxsackie B4 virus infected vero cell lines.; assay type: functional; conditions: Enterovirus B; summary of the method: as §2
[13] = tested on: Vesicular stomatitis virus; assay: Antiviral activity against vesicular stomatitis virus infected HeLa cell lines.; assay type: functional; summary of the method: as §2
[14] = tested on: Human immunodeficiency virus 1; assay: Antiviral activity against HIV-1 virus infected CEM cell lines.; assay type: functional, CCRF-CEM
[15] = Antiviral activity against influenza A,H3N2 virus infected MDCK cell lines.; assay type: functional
[16] = tested on: Vero; assay: Effects on cell morphology of Vero cell lines.; assay type: functional; conditions: Chlorocebus sabaeus; summary of the method: as §3
[17] = tested on: Influenza B virus; assay: Antiviral activity against influenza B virus infected MDCK cell lines.; assay type: functional
[18] = tested on: Vaccinia virus; assay: Antiviral activity against vaccinia virus infected HEF cell lines.; assay type: functional; conditions: Orthopoxvirus vaccinia; summary of the method: as §1
[19] = tested on: HEL; assay: Inhibition of HEL cell proliferation.; assay type: functional; conditions: Homo sapiens
Summary of the method: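 Human embryonic lung fibroblasts were used for the proliferation assay. The value is the concentration that reduces cell proliferation by 50%, averaged from at least two separate experiments.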

[20] = tested on: Sindbis virus; assay: Antiviral activity against sindbis virus infected Vero cell lines.; assay type: functional; summary of the method: as §2
[21] = tested on: Human alphaherpesvirus 1; assay: Antiviral activity against HSV-1 virus infected HEF cell lines.; assay type: functional; summary of the method: as §1
[22] = tested on: Vesicular stomatitis virus; assay: Antiviral activity against vesicular stomatitis virus infected HEF cell lines.; assay type: functional; summary of the method: as §1
[23] = tested on: CCRF-CEM; assay: Cytotoxicity against CEM cell lines.; assay type: functional; conditions: Homo sapiens
[24] = tested on: Human immunodeficiency virus 2; assay: Antiviral activity against HIV-2 virus infected CEM cell lines.; assay type: functional, CCRF-CEM
[25] = tested on: Human alphaherpesvirus 3; assay: Antiviral activity against TK-VZV virus infected HEL cell lines.; assay type: functional; summary of the method: as §2
[26] = tested on: Human alphaherpesvirus 3; assay: Antiviral activity against TK+VZV virus infected HEL cell lines.; assay type: functional; summary of the method: as §2
[27] = tested on: Semliki Forest virus; assay: Antiviral activity against Semliki forest virus infected Vero cell lines.; assay type: functional; summary of the method: as §2
[28] = tested on: Mammalian orthoreovirus 1; assay: Antiviral activity against Reo 1 virus infected vero cell lines.; assay type: functional; summary of the method: as §2

Row | Compound | MIC50 [1] | MIC50 [2] | MIC50 [3] | MIC50 [4] | MIC50 [5] | MIC50 [6] | MIC50 [7] | MIC50 [8] | MIC50 [9] | MIC50 [10] | MIC50 [11] | MIC50 [12] | MIC50 [13] | MIC50 [14] | MIC50 [15] | MIC50 [16] | MIC50 [17] | MIC50 [18] | MIC50 [19] | MIC50 [20] | further results
1 | CCN1CCCCC12C1CC3CC(C1)CC2C3 (stereo unspecified) | > 200 µg/mL | > 50 µg/mL | 31 µg/mL (≈ 133 µM) | 100 µg/mL (≈ 428 µM) | 4.4 µg/mL (≈ 18.9 µM) | > 400 µg/mL | > 400 µg/mL | > 200 µg/mL | > 250 µg/mL | > 400 µg/mL | > 400 µg/mL | > 400 µg/mL | > 400 µg/mL | 200 µg/mL (≈ 857 µM) | > 65 µg/mL | > 400 µg/mL | > 80 µg/mL | > 200 µg/mL | > 50 µg/mL | > 400 µg/mL | MIC50 [21]: > 200 µg/mL; MIC50 [22]: > 200 µg/mL; MIC50 [23]: > 200 µg/mL; MIC50 [24]: > 200 µg/mL; MIC50 [25]: > 50 µg/mL; MIC50 [26]: > 50 µg/mL; MIC50 [27]: > 400 µg/mL; MIC50 [28]: > 400 µg/mL
2 | CN1CCCCC12C1CC3CC(C1)CC2C3 (stereo unspecified) | > 200 µg/mL | > 50 µg/mL | 0.58 µg/mL (≈ 2.64 µM) | 100 µg/mL (≈ 456 µM) | 6.2 µg/mL (≈ 28.3 µM) | > 400 µg/mL | > 400 µg/mL | > 200 µg/mL | > 250 µg/mL | > 400 µg/mL | > 400 µg/mL | > 400 µg/mL | > 400 µg/mL | 115 µg/mL (≈ 524 µM) | 45 µg/mL (≈ 205 µM) | > 400 µg/mL | 60 µg/mL (≈ 274 µM) | > 200 µg/mL | > 50 µg/mL | > 400 µg/mL | MIC50 [21]: > 200 µg/mL; MIC50 [22]: > 200 µg/mL; MIC50 [23]: > 200 µg/mL; MIC50 [24]: > 200 µg/mL; MIC50 [25]: > 50 µg/mL; MIC50 [26]: > 50 µg/mL; MIC50 [27]: > 400 µg/mL; MIC50 [28]: > 400 µg/mL
